# Source: ChEMBL document CHEMBL5030505, “Assessment of NR4A Ligands That Directly Bind and Modulate the Orphan Nuclear Receptor Nurr1” (J Med Chem, 2020)
# Activity calls are given as the source filed them. No cut-off for these calls is given here.
# What was measured:
# Assay type in all cases: cell-based
# SK-N-BE(2) [1] = test: Cytotoxicity in human SKNBE2 cells assessed as reduction in cell viability at 0.5 to 5 uM incubated for 18 hrs by Cell Titer-Glo assay; conditions: dose 0.5-5 µM
# How it was run: (§1)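 Cells seeded at 1.5 million per 10-cm dish. Next day they were replated at 10,000 cells/well and rested 4 h. Ligand or vehicle (water, ethanol or DMSO, by ligand) was added in dose-response format in quadruplicate. After 18 h, viability was read by CellTiter-Glo luminescence. Data are mean ± s.e.m., generally representative of 2 independent experiments. One-way ANOVA versus vehicle.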
# HEK-293T [2] = test: Cytotoxicity in human HEK293T cells assessed as reduction in cell viability at 0.5 to 5 uM incubated for 18 hrs by Cell Titer-Glo assay; conditions: dose 0.5-5 µM; how it was run: as §1
# PC-12 [3] = test: Cytotoxicity in rat PC-12 cells assessed as reduction in cell viability at 0.5 to 5 uM incubated for 18 hrs by Cell Titer-Glo assay; conditions: pc-12, 18 h, dose 0.5-5 µM; how it was run: as §1
# [4] = biological target: Nuclear receptor subfamily 4 group A member 2 (Homo sapiens) (UniProt P43354); test: Modulation of full length human Nurr1 expressed in HEK293T cells co-transfected with RXRalpha and luciferase reporter plasmid harboring NurRE response element assessed as increase in luciferase activity incubated for 18 hrs by luciferase reporter gene assay; conditions: filed as modulator, dose 0.01-1 µM
# How it was run: (§2)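 Full-length Nurr1 plasmid, alone (2 μg) or 1 μg plus full-length RXRα (1 μg), cotransfected with 3xNBRE- or 3xNurRE-luciferase reporter (6 μg) using Lipofectamine 2000, 18 h. Cells replated at 10,000/well for 4 h. Four ligand concentrations, or vehicle (water, ethanol or DMSO), added in quadruplicate for 18 h. Luciferase read. Fold change vs vehicle, mean ± s.e.m., one-way ANOVA vs vehicle.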
# PC-12 [5] = test: Modulation of Gal4-fused VP16 expressed in PC12 cells co-transfected with UAS repoter gene assessed as increase in luciferase activity at 0.01 to 1 uM incubated for 18 hrs by luciferase reporter gene assay; conditions: Human alphaherpesvirus 2, filed as modulator, dose 0.01-1 µM
# How it was run: (§3)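 Cells in 10-cm dishes were transfected with Gal4-VP16 expression plasmid (2 μg) plus 5xUAS-luciferase reporter (2 μg) for 18 h. They were replated at 10,000 cells/well for 4 h, then given ligand or vehicle (water, ethanol or DMSO) in quadruplicate for 18 h. Luciferase was read with Britelite Plus. Fold change is versus vehicle-treated cells, with one-way ANOVA versus vehicle.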
# [6] = biological target: Nuclear receptor subfamily 4 group A member 2 (Homo sapiens) (UniProt P43354); test: Modulation of full length human Nurr1 expressed in PC12 cells co-transfected with RXRalpha and luciferase reporter plasmid harboring NBRE response element assessed as increase in luciferase activity incubated for 18 hrs by luciferase reporter gene assay; conditions: PC-12, filed as modulator, dose 0.01-1 µM
# How it was run: (§4)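 PC12 cells were grown at 37°C and 5% CO2 in […] medium with 15% horse serum and 2.5% FBS. They were transfected with full-length Nurr1 (1 μg) plus full-length RXRα (1 μg) and 3xNBRE- or 3xNurRE-luciferase reporter (6 μg) for 18 h, then replated at 10,000 cells/well for 4 h. Ligand or vehicle (water, ethanol or DMSO) was added in quadruplicate for 18 h. Luminescence was read as fold change over vehicle. Results are mean ± s.e.m., n=4, from 2 independent experiments, analysed by one-way ANOVA against vehicle.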
# PC-12 [7] = test: Cytotoxicity in rat PC-12 cells assessed as reduction in cell viability at 0.01 to 1 uM incubated for 18 hrs by Cell Titer-Glo assay; conditions: pc-12, 18 h, dose 0.01-1 µM; how it was run: as §1
# [8] = biological target: Nuclear receptor subfamily 4 group A member 2 (Homo sapiens) (UniProt P43354); test: Modulation of full length human Nurr1 expressed in PC12 cells co-transfected with luciferase reporter plasmid harboring NurRE response element assessed as increase in luciferase activity incubated for 18 hrs by luciferase reporter gene assay; conditions: PC-12, filed as modulator, dose 0.01-1 µM
# How it was run: (§5)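 Here PC12 cells (FK-12 medium, 15% horse serum, 2.5% FBS, 37°C, 5% CO2) received full-length Nurr1 (2 μg) without RXRα, plus 3xNBRE- or 3xNurRE-luciferase reporter (6 μg), for 18 h. Cells were replated at 10,000/well for 4 h, then treated with ligand or vehicle in quadruplicate for 18 h. Luciferase luminescence was normalized to vehicle-treated cells. Results are mean ± s.e.m. (n=4) from 2 independent experiments, with one-way ANOVA against vehicle.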
# [9] = biological target: Nuclear receptor subfamily 4 group A member 2 (Homo sapiens) (UniProt P43354); test: Modulation of full length human Nurr1 expressed in PC12 cells co-transfected with luciferase reporter plasmid harboring NBRE response element assessed as increase in luciferase activity incubated for 18 hrs by luciferase reporter gene assay; conditions: PC-12, filed as modulator, dose 0.01-1 µM; how it was run: as §5
# [10] = biological target: Nuclear receptor subfamily 4 group A member 2 (Homo sapiens) (UniProt P43354); test: Modulation of full length human Nurr1 expressed in HEK293T cells co-transfected with RXRalpha and luciferase reporter plasmid harboring NBRE response element assessed as increase in luciferase activity incubated for 18 hrs by luciferase reporter gene assay; conditions: filed as modulator, dose 0.01-1 µM; how it was run: as §2
# [11] = biological target: Nuclear receptor subfamily 4 group A member 2 (Homo sapiens) (UniProt P43354); test: Modulation of full length human Nurr1 expressed in HEK293T cells co-transfected with luciferase reporter plasmid harboring NBRE response element assessed as increase in luciferase activity incubated for 18 hrs by luciferase reporter gene assay; conditions: filed as modulator, dose 0.01-1 µM; how it was run: as §2
# SK-N-BE(2) [12] = test: Cytotoxicity in human SKNBE2 cells assessed as reduction in cell viability at 0.01 to 1 uM incubated for 18 hrs by Cell Titer-Glo assay; conditions: dose 0.01-1 µM; how it was run: as §1
# SKNBE2 = test: Modulation of Gal4-fused VP16 expressed in SKNBE(2) cells co-transfected with UAS repoter gene assessed as increase in luciferase activity at 0.01 to 1 uM incubated for 18 hrs by luciferase reporter gene assay; conditions: Human alphaherpesvirus 2, filed as modulator, dose 0.01-1 µM; how it was run: as §3
# HEK293T = test: Modulation of Gal4-fused VP16 expressed in HEK293T cells co-transfected with UAS repoter gene assessed as increase in luciferase activity at 0.01 to 1 uM incubated for 18 hrs by luciferase reporter gene assay; conditions: Human alphaherpesvirus 2, filed as modulator, dose 0.01-1 µM; how it was run: as §3
# [13] = biological target: Nuclear receptor subfamily 4 group A member 2 (Homo sapiens) (UniProt P43354); test: Modulation of full length human Nurr1 expressed in SKNBE(2) cells co-transfected with luciferase reporter plasmid harboring NBRE response element assessed as increase in luciferase activity incubated for 18 hrs by luciferase reporter gene assay; conditions: SKNBE2, filed as modulator, dose 0.01-1 µM
# How it was run: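 Transfection of SK-N-BE(2)-C cells (1:1 EMEM/F12, 10% FBS, 37°C, 5% CO2) used full-length Nurr1 alone (2 μg, no RXRα) with 3xNBRE- or 3xNurRE-luciferase reporter (6 μg) for 18 h. Cells were replated at 10,000/well for 4 h, then exposed to ligand or vehicle in quadruplicate for 18 h. Luminescence was expressed as fold over vehicle, as mean ± s.e.m. (n=4) from 2 independent experiments, one-way ANOVA against vehicle.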
# HEK-293T [14] = test: Cytotoxicity in human HEK293T cells assessed as reduction in cell viability at 0.01 to 1 uM incubated for 18 hrs by Cell Titer-Glo assay; conditions: dose 0.01-1 µM; how it was run: as §1
# [15] = biological target: Nuclear receptor subfamily 4 group A member 2 (Homo sapiens) (UniProt P43354); test: Modulation of full length human Nurr1 expressed in PC12 cells co-transfected with RXRalpha and luciferase reporter plasmid harboring NurRE response element assessed as increase in luciferase activity incubated for 18 hrs by luciferase reporter gene assay; conditions: PC-12, filed as modulator, dose 0.01-1 µM; how it was run: as §4
# [16] = biological target: Nuclear receptor subfamily 4 group A member 2 (Homo sapiens) (UniProt P43354); test: Modulation of full length human Nurr1 expressed in SKNBE(2) cells co-transfected with RXRalpha and luciferase reporter plasmid harboring NBRE response element assessed as increase in luciferase activity incubated for 18 hrs by luciferase reporter gene assay; conditions: SKNBE2, filed as modulator, dose 0.01-1 µM
# How it was run: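 SK-N-BE(2)-C cells were kept in 1:1 EMEM/F12 with 10% FBS at 37°C and 5% CO2. They were cotransfected with full-length Nurr1 (1 μg), full-length RXRα (1 μg) and 3xNBRE- or 3xNurRE-luc reporter (6 μg) for 18 h, replated at 10,000 cells/well for 4 h, and then treated with ligand or vehicle in quadruplicate for 18 h. The readout was luciferase luminescence as fold over vehicle, reported as mean ± s.e.m. (n=4) from 2 independent experiments, one-way ANOVA.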
# [17] = biological target: Nuclear receptor subfamily 4 group A member 2 (Homo sapiens) (UniProt P43354); test: Modulation of full length human Nurr1 expressed in SKNBE(2) cells co-transfected with luciferase reporter plasmid harboring NurRE response element assessed as increase in luciferase activity incubated for 18 hrs by luciferase reporter gene assay; conditions: SKNBE2, filed as modulator, dose 0.01-1 µM
# [18] = biological target: Nuclear receptor subfamily 4 group A member 2 (Homo sapiens) (UniProt P43354); test: Modulation of full length human Nurr1 expressed in HEK293T cells co-transfected with luciferase reporter plasmid harboring NurRE response element assessed as increase in luciferase activity incubated for 18 hrs by luciferase reporter gene assay; conditions: filed as modulator, dose 0.01-1 µM; how it was run: as §2
# Nuclear receptor subfamily 4 group A member 2 (Homo sapiens), sequence (P43354 whole entry): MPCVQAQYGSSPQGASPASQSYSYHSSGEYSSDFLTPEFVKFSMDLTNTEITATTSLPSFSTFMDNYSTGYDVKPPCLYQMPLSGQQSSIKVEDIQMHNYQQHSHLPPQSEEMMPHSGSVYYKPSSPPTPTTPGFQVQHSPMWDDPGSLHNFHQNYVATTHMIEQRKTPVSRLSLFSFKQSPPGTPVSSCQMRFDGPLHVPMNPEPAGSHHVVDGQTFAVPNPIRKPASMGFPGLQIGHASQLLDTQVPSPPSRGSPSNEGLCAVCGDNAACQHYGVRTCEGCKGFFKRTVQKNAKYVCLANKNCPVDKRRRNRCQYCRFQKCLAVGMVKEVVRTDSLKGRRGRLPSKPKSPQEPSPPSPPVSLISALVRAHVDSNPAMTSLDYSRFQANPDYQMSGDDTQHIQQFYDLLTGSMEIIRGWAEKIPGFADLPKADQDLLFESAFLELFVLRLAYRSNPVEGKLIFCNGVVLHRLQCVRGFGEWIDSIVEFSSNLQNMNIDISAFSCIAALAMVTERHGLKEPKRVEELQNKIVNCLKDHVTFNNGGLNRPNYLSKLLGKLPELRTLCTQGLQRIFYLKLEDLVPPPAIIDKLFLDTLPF
SMILES,Activity (SK-N-BE(2) [1]),Activity (HEK-293T [2]),Activity (PC-12 [3]),Activity [4],Activity (PC-12 [5]),Activity [6],Activity (PC-12 [7]),Activity [8],Activity [9],Activity [10],Activity [11],Activity (SK-N-BE(2) [12]),Activity (SKNBE2),Activity (HEK293T),Activity [13],Activity (HEK-293T [14]),Activity [15],Activity [16],Activity [17],Activity [18]
O=C(O)c1ccc2nc(-c3ccc(F)cc3)[nH]c2c1,Non-Toxic,Non-Toxic,Non-Toxic,–,–,–,–,–,–,–,–,–,–,–,–,–,–,–,–,–
O=C(Nc1ccccc1)c1cn2cc(-c3ccccn3)ccc2n1,–,–,–,Dose-Dependent Effect,Active,Dose-Dependent Effect,Non-Toxic,Dose-Dependent Effect,Dose-Dependent Effect,Dose-Dependent Effect,Dose-Dependent Effect,Non-Toxic,Active,Active,Dose-Dependent Effect,Non-Toxic,Dose-Dependent Effect,Dose-Dependent Effect,Dose-Dependent Effect,Dose-Dependent Effect
